# Results reported in ChEMBL document CHEMBL3734704, “Synthesis and Biological Evaluation of Novel Bouchardatine Derivatives as Potential Adipogenesis/Lipogenesis Inhibitors for Antiobesity Treatment” (J Med Chem, 2015).
# Active and inactive are the calls of the source. The rule behind the calls is not given here.
# Legend:
# [1] = tested on: HepG2; assay: Decrease in triglyceride level in human HepG2 cells at 1 uM after 24 hrs by GPO-POD assay in presence of 0.5 mM oleic acid sodium; type: functional
# Procedure, shortened: (§1)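 HepG-2 cells seeded, then after 24 h exposed to 0.5 mM oleic acid sodium plus compound (1 µM; dose series up to 10 µM) for 24 h, DMSO vehicle. Cells lysed in 0.2% Triton X-100 for 1 h, sonicated, centrifuged. Triglyceride measured by GPO-POD kit and cholesterol by kit, both normalized to BCA protein; n = 3.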
# [2] = tested on: HepG2; assay: Decrease in cholesterol level in human HepG2 cells at 1 uM after 24 hrs by […] assay in presence of 0.5 mM oleic acid sodium; type: functional; procedure, shortened: as §1
# [3] = tested on: 3T3-L1; assay: Inhibition of adipogenesis in mouse 3T3L1 cells assessed as reduction in mature adipocytes number at 1 uM measured during 0 to 3,0 to 6,0 to 9, 3 to 6, 3 to 9 and 6 to 9 days by oil red O staining based microscopic analysis; type: functional, cell-based
# Procedure, shortened: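 Differentiation was induced two days post-confluence (day 0) with IBMX/dexamethasone/insulin for 3 days, then insulin medium. Compound at 1 µM was present during days 0-3, 0-6, 0-9, 3-6, 3-9 or 6-9. On day 9, cells were fixed in 4% formaldehyde, stained with Oil Red O for 30 min, and imaged by microscopy. A TG assay was also run; DMSO vehicle served as control.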
# [4] = tested on: 3T3-L1; assay: Decrease in lipid droplet accumulation in mouse 3T3L1 cells at 1 uM measured during 0 to 3,0 to 6,0 to 9, 3 to 6, 3 to 9 and 6 to 9 days by oil red O staining based microscopic analysis; type: functional, cell-based
# Procedure, shortened: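 3T3-L1 cells given 1 µM compound during day 0-3, 0-6, 0-9, 3-6, 3-9 or 6-9 of differentiation. On Day 9, intracellular lipid measured by TG assay (Triton lysate, GPO-POD kit, per protein) and by Oil Red O staining with microscopy; n = 3.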
# [5] = Cell cycle arrest in mouse 3T3L1 cells assessed as number of cells at S phase at 3 uM after 24 hrs by flow cytometry (reference value: 18.1%); type: functional, cell-based; conditions: 3T3-L1
# [6] = Cell cycle arrest in mouse 3T3L1 cells assessed as number of cells at G0/G1 phase at 0.3 uM after 24 hrs by flow cytometry (reference value: 37.6%); type: functional, cell-based; conditions: 3T3-L1
# [7] = Downregulation of CaMKKalpha expression in mouse 3T3L1 cells by western blot analysis; type: functional, cell-based; conditions: 3T3-L1
# [8] = biological target: T1, Serine/threonine-protein kinase STK11 (Mus musculus) (UniProt Q9WTK7); assay: Activation of LKB1-mediated ACC in mouse 3T3L1 cells assessed as increase in phophorylated ACC level at 3 uM after 3 days by western blot analysis; type: cell-based; conditions: 3T3-L1
# T1 sequence (whole entry): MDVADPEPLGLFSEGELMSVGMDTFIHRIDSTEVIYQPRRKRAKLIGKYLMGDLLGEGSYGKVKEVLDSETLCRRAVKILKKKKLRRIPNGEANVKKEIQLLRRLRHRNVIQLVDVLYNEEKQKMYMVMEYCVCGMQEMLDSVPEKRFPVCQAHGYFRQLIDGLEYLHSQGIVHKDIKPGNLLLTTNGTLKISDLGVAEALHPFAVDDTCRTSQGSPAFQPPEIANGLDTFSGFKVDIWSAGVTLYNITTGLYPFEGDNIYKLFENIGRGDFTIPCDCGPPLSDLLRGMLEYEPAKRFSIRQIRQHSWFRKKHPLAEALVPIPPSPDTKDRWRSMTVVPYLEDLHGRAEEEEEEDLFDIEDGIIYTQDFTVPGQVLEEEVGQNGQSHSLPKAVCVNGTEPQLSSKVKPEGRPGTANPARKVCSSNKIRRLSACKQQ
# [9] = Downregulation of C/EBP delta mRNA level in mouse 3T3L1 cells at 3 uM after 2 and 24 hrs by RT-PCR analysis; type: functional, cell-based; conditions: 3T3-L1
# Procedure, shortened: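 3T3-L1 preadipocytes in adipogenic cocktail with compound (0.3-3.0 µM; 3 µM for the 2 h and 24 h time course). Total RNA extracted, cDNA made from 1 µg RNA with oligo primer, then PCR: 95 °C 10 min, 35 cycles of 95 °C 30 s, annealing 45 s, 72 °C 1 min, final 72 °C 10 min. Normalized to actin; n = 3.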
smiles,measurement,setting,value
O=Cc1c(-c2nc(NCCN3CCCC3)c3ccccc3n2)[nH]c2ccccc12,inhibition (INH),[1],70%
same,inhibition (INH),[2],<10%
same,inhibition,[3],Active
same,inhibition,[4],Active
same,Activity,[5],3.3%
same,Activity,[6],51.8%
same,inhibition,[7],Active
same,Activity,[8],Active
same,inhibition,[9],Active
